According to the array DNA melting data of Ke et al. (doi:10.1101/2024.01.08.574731):

Legend:
[1] = melting temperature; fluorescence melt of hairpins on a sequencing array, two-state fit, raised by 9.35 °C to match UV melts; conditions: sodium 0.088 M
Procedure, shortened: (§1)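 Melting temperature and folding enthalpy were obtained by bootstrapped two-state fitting. Fits used Cy3 fluorescence of library hairpins with annealed Cy3 and quencher oligos on a sequenced MiSeq flow cell, imaged in 50 mM Na-HEPES pH 8.0, 25 mM NaCl in 2.5 °C steps up to 60 °C and normalised to pre-quench Cy3 and control constructs. Four replicates were combined by inverse-variance weighting, and fitted temperatures were raised by 9.35 °C to match UV melts.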

[2] = folding enthalpy; higher = less favourable; fluorescence melt of hairpins on a sequencing array, two-state fit; conditions: sodium 0.088 M
Procedure, shortened: as §1

Sequence	Tm [1]	folding enthalpy [2]
GCTCAGACGAAAGTCAGC (((..(((....))))))	41 °C	-15.5 kcal/mol
GCTCAGCGAAAGCCGAGC ((((.((....)).))))	63.5 °C	-28.1 kcal/mol
GCTCAGCGAAAGCTAGGC ((..(((....)))..))	44.5 °C	-15.5 kcal/mol
GCTCAGCGAAAGCTGCGC ((.((((....)))).))	59.9 °C	-24.8 kcal/mol
GCTCAGCGAAAGCTTGGC ((..(((....)))..))	39.7 °C	-18.8 kcal/mol
GCTCAGGCGAAAGCCAGC (((..(((....))))))	42.8 °C	-12.6 kcal/mol
GCTCAGGGAAACCCAAGC (((..((....))..)))	33.3 °C	-12.9 kcal/mol
GCTCAGGGAAACCTAAGC (((.(((....))).)))	34.1 °C	-20.6 kcal/mol
GCTCAGGGAAACTTGAGC (((((.(....).)))))	48.7 °C	-33.3 kcal/mol
GCTCATCCGAAAGGAAGC (((..(((....))))))	29.8 °C	-11.2 kcal/mol
GCTCATCGAAAGATAGC (((.(((....))))))	42.3 °C	-26.3 kcal/mol
GCTCATCGAAAGATCAGC (((.(((....))).)))	34.7 °C	-29.6 kcal/mol
GCTCATGGAAACACGAGC ((((.((....)).))))	42.6 °C	-38.1 kcal/mol
GCTCATGGAAACATGAAC (.(((((....))))).)	35.7 °C	-18.3 kcal/mol
GCTCATGGAAACATGAGC (((((((....)))))))	67.6 °C	-33 kcal/mol
GCTCCAGAAATGGAGC ((((((....))))))	65.8 °C	-32 kcal/mol
GCTCCAGGAAACTAGAGC ((((.((....)).))))	36.5 °C	-25.4 kcal/mol
GCTCCATCGAAAGATAGC (((..(((....))))))	24.6 °C	-10.7 kcal/mol
GCTCCCGAAAGGGACAGC ((((((....)))..)))	44.7 °C	-12.6 kcal/mol

Sequence	Tm [1]	folding enthalpy [2]
GCTCCCGAAAGGGGAAGC ((((((....)))..)))	50 °C	-19.2 kcal/mol
GCTCCCGAAAGGGGTAGC ((((((....)))..)))	48.7 °C	-18.1 kcal/mol
GCTCCGCGAAAGCAAAGC (((..((....))..)))	31.5 °C	-11 kcal/mol
GCTCCGCGAAAGCCAAGC (((..((....))..)))	26.1 °C	-8.28 kcal/mol
GCTCCGCGAAAGCGAGC (((.(((....))))))	61.7 °C	-20.6 kcal/mol
GCTCCGCGAAAGCGTCGC ((..(((....)))..))	35.2 °C	-15.9 kcal/mol
GCTCCGCGAAAGCGTGGC ((..(((....)))..))	50.1 °C	-15.7 kcal/mol
GCTCCGCGAAAGCGTTGC ((..(((....)))..))	40.4 °C	-14.2 kcal/mol
GCTCCGCGAAAGCTGTGC ((.(.((....)).).))	41.2 °C	-14.9 kcal/mol
GCTCCGGGAAACCAGAGC ((((.((....)).))))	47 °C	-31.9 kcal/mol
GCTCCGGGAAACTGGAGC (((((.(....).)))))	60.1 °C	-45.7 kcal/mol
GCTCCGGGAAACTGGGGC ((.((.(....).)).))	48.1 °C	-33.9 kcal/mol
GCTCGAGGAAACTTGAGC ((((.((....)).))))	50.8 °C	-37.8 kcal/mol
GCTCGCGAAAGCGGCAGC ((((((....)))..)))	48.9 °C	-12.2 kcal/mol
GCTCGCTCGAAAGAGAGC (((..(((....))))))	48.6 °C	-20.8 kcal/mol
GCTCGGACGAAAGTCAGC (((..(((....))))))	39.1 °C	-12.3 kcal/mol
GCTCGGCGAAAGCACAGC (((..((....))..)))	51.2 °C	-12.2 kcal/mol
GCTCGGCGAAAGCATAGC (((..((....))..)))	44 °C	-12.3 kcal/mol
